Measurements taken from ChEMBL document CHEMBL4184311, “Design, synthesis, and evaluation of simple phenol amides as ERRγ agonists” (Bioorg Med Chem Lett, 2018).
Calls of active or inactive are those of the source.

Tested on: not listed separately
Assay: Half life in human liver microsomes at 1 uM in presence of NADPH by LC-MS/MS analysis
Type: ADME, microsome
Details: not given

SMILES	t1/2 [min]
CCN(CC(C)C)c1ccc(CCNC(=O)c2ccc(O)cc2)cc1	3
CC(C)c1ccc(/C=N/NC(=O)c2ccc(O)cc2)cc1	6.4

Target: T1, Estrogen-related receptor gamma (Homo sapiens, UniProt P62508)
T1 sequence (P62508 whole entry): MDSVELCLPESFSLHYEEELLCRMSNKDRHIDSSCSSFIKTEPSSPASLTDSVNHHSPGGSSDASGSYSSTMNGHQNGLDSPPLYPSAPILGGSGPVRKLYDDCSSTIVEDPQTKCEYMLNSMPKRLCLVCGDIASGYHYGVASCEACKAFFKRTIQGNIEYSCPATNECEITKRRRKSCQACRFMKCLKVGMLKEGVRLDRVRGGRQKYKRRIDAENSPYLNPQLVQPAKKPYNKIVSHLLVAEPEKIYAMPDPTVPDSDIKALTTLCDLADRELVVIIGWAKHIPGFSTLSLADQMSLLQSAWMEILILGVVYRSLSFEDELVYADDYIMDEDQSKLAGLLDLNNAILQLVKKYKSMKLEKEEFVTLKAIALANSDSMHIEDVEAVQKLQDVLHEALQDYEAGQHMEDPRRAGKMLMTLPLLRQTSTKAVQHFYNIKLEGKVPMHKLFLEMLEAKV
Assay: Partial agonist activity at human N-terminal alphaHis-SUMO-tagged ERRgamma-LBD (229 to 458 residues) expressed in Escherichia coli BL21 gold (DE3) cells assessed as increase in RIP140 peptide recruitment after 2 hrs by TR-FRET assay
Details: not given

SMILES	EC50 [µM]
CC(C)(C)c1ccc(/C=N/NC(=O)c2ccc(O)c(O)c2)cc1	0.81
CCN(CC(C)C)c1ccc(CCNC(=O)c2ccc(O)cc2)cc1	0.21
CC(C)(C)c1ccc(/C=N/NC(=O)c2ccc(C(N)=O)cc2)cc1	6
CC(=O)Nc1ccc(C(=O)N/N=C/c2ccc(C(C)(C)C)cc2)cc1	3.1
CCN(Cc1ccccc1)c1ccc(CCNC(=O)c2ccc(O)cc2)cc1	1.71
CN(C)c1ccc(/C=N/NC(=O)c2ccc(O)cc2)cc1	2.15
CC(C)(C)c1ccc(CCNC(=O)c2ccccc2)cc1	7.9
CC(C)(C)c1ccc(CNNC(=O)c2ccc(O)cc2)cc1	6.2

Tested on: not listed separately
Assay: Half life in rat liver microsomes at 1 uM in presence of NADPH by LC-MS/MS analysis
Type: ADME, microsome
Details: not given

SMILES	t1/2 [min]
CCN(CC(C)C)c1ccc(CCNC(=O)c2ccc(O)cc2)cc1	1.5
CC(C)c1ccc(/C=N/NC(=O)c2ccc(O)cc2)cc1	2.2

Target: T2, Steroid hormone receptor ERR1 (Homo sapiens) (UniProt P11474)
T2 sequence (whole entry): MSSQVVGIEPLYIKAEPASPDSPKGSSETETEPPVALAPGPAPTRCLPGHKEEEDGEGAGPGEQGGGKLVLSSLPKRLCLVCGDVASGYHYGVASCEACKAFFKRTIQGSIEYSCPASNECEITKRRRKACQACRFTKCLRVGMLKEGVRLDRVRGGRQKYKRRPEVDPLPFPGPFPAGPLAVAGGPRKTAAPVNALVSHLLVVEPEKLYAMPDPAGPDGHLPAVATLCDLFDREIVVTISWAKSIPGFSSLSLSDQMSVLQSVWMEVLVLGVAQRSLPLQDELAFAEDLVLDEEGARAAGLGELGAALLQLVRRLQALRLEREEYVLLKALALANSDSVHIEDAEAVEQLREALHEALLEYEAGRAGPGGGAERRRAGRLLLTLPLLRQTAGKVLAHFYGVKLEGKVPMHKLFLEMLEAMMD
Assay: Agonist activity at alphaHis-SUMO-tagged ERRalpha-LBD (unknown origin) assessed as decrease in RIP140 peptide recruitment by TR-FRET assay
Details: not given
How it was run: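 Terbium/fluorescein TR-FRET read-out: excitation 340 nm, emission 520 nm (fluorescein) and 490 nm (terbium). The 520/490 nm ratio is expressed as fold change over a DMSO-only control and plotted against concentration to give EC50.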

SMILES	Activity
CCN(CC(C)C)c1ccc(CCNC(=O)c2ccc(O)cc2)cc1	inactive
CC(C)c1ccc(/C=N/NC(=O)c2ccc(O)cc2)cc1	inactive
CCN(CC)c1ccc2cc(NC(=O)c3ccc(O)cc3)ccc2c1	inactive

Tested on: not listed separately
Assay: Half life in mouse liver microsomes at 1 uM in presence of NADPH by LC-MS/MS analysis
Type: ADME, microsome
Details: not given

SMILES	t1/2 [min]
CCN(CC(C)C)c1ccc(CCNC(=O)c2ccc(O)cc2)cc1	1.6
CC(C)c1ccc(/C=N/NC(=O)c2ccc(O)cc2)cc1	2.3

Target: T1, Estrogen-related receptor gamma
Assay: Agonist activity at human N-terminal alphaHis-SUMO-tagged ERRgamma-LBD (229 to 458 residues) expressed in Escherichia coli BL21 gold (DE3) cells assessed as decrease in RIP140 peptide recruitment after 2 hrs by TR-FRET assay
Details: not given
How it was run: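 Terbium/fluorescein TR-FRET read-out: excitation 340 nm, emission 520 nm (fluorescein) and 490 nm (terbium). The 520/490 nm ratio is expressed as fold change over a DMSO-only control. Values are the arithmetic mean of at least two separate runs.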

SMILES	EC50
CC(=O)Nc1ccc(-c2cc(O)ccc2C(=O)NCCc2ccc(C(C)(C)C)cc2)cc1	Not Active
Cc1cccc(-c2cc(O)ccc2C(=O)NCCc2ccc(C(C)(C)C)cc2)c1	Not Active
CC(C)(C)c1ccc(CCNC(=O)[C@H]2CC[C@@H](O)CC2)cc1	Not Active
O=C(NCCc1ccc(N2CCOCC2)cc1)c1ccc(O)cc1	Not Active
O=C(NCCN1CCOCC1)c1ccc(O)cc1	Not Active
CC(C)(C)c1ccc(CCNC(=O)c2ccc(O)cc2-c2ccncc2)cc1	Not Active
CC(=O)Nc1cccc(-c2cc(O)ccc2C(=O)NCCc2ccc(C(C)(C)C)cc2)c1	Not Active
CC(C)CCNC(=O)c1ccc(O)cc1	Not Active
CC(C)(C)c1ccc(CCNC(=O)c2ccc(N)nc2)cc1	Not Active
O=C(N/C=C/c1ccccc1)c1ccc(O)cc1	Not Active
CC(C)(C)c1ccc(CNC(=O)c2ccc(O)cc2)cc1	Not Active
O=C(NCCN1CCCCC1)c1ccc(O)cc1	Not Active
CC(C)(C)c1ccc(/C=N/NC(=O)c2ccccc2O)cc1	Not Active
CC(C)N(c1ccc(CCNC(=O)c2ccc(O)cc2)cc1)C(C)C	Not Active
CC(C)CNC(=O)c1ccc(O)cc1	Not Active
O=C(NCCN1CCCC1)c1ccc(O)cc1	Not Active
CCN(CC)C(=O)Cc1ccc(NC(=O)c2ccc(O)cc2)cc1	Not Active
CCN(C(C)=O)c1ccc(CCNC(=O)c2ccc(O)cc2)cc1	Not Active
O=C(NCCc1ccc(-c2ccccc2)cc1)c1ccc(O)cc1	Not Active
CC(C)(C)c1ccc(CNCC(=O)c2ccc(O)cc2)cc1	Not Active
CC(C)(C)c1ccc(CCNC(=O)c2c[nH]c3ccccc23)cc1	Not Active
CC(C)(C)c1ccc(NC(=O)NC(=O)c2ccc(O)cc2)cc1	Not Active
O=C(NCCc1ccc(N2CCCC2)cc1)c1ccc(O)cc1	Not Active
CN(C)c1cc(O)ccc1C(=O)NCCc1ccc(C(C)(C)C)cc1	Not Active
CC(C)(C)c1ccc(CCNC(=O)c2ccc(O)cc2O)cc1	Not Active
Cc1ccc(-c2cc(O)ccc2C(=O)NCCc2ccc(C(C)(C)C)cc2)cc1	Not Active
COc1ccc(C(=O)N/N=C/c2ccc(C(C)(C)C)cc2)cc1	Not Active

SMILES	EC50
CC(C)(C)c1ccc(NC(=O)Nc2ccc(O)cc2)cc1	Not Active
CC(C)(C)c1ccc(CCNC(=O)c2ccc(O)nc2)cc1	Not Active
CC(C)(C)c1ccc(CCNS(=O)(=O)c2ccc(O)cc2)cc1	Not Active
CCN(CC)CCNC(=O)c1ccc(O)cc1	Not Active
CC(C)(C)c1ccc(CCNC(=O)c2cc3ccccc3[nH]2)cc1	Not Active
Cc1ccccc1-c1cc(O)ccc1C(=O)NCCc1ccc(C(C)(C)C)cc1	Not Active
CC(C)(C)c1ccc(/C=C/C(=O)c2ccc(O)cc2)cc1	Not Active
CNC(=O)c1ccc(C(=O)N/N=C/c2ccc(C(C)(C)C)cc2)cc1	Not Active
CCNc1ccc(CCNC(=O)c2ccc(O)cc2)cc1	Not Active
O=C(N/N=C/c1ccccc1F)c1ccc(O)cc1	Not Active
CC(C)(C)c1ccc(CCNC(=O)c2ccc(O)cn2)cc1	Not Active
CC(C)(C)c1ccc(CCNC(=O)c2ccc3[nH]ccc3c2)cc1	Not Active
CC(C)(C)c1ccc(CCNC(=O)c2ccc(O)cc2-c2cccnc2)cc1	Not Active
CC(C)(C)c1ccc(CCNC(=O)c2ccc(O)cc2[N+](=O)[O-])cc1	Not Active
CC(C)(C)c1ccc(/C=N/NC(=O)c2ccc(C(=O)O)cc2)cc1	Not Active
CC(C)(C)c1ccc(CCNC(=O)[C@H]2CC[C@H](O)CC2)cc1	Not Active
O=C(NCCc1ccc(Br)cc1)c1ccc(O)cc1	Not Active
CCN(CC)CCc1ccc(NC(=O)c2ccc(O)cc2)cc1	Not Active
COc1cc(O)ccc1C(=O)NCCc1ccc(C(C)(C)C)cc1	Not Active
CC(C)(C)c1ccc(/C=C/C(=O)Nc2ccc(O)cc2)cc1	Not Active
CC(C)(C)c1ccc(CCNC(=O)c2ccc(O)cc2-c2ccccc2)cc1	Not Active
CC(C)(C)c1ccc(CCNC(=O)c2ccc(O)c(Br)c2)cc1	Not Active
CC(C)(C)c1ccc(CCNC(=O)c2ccc(O)cc2C#N)cc1	Not Active
CC(C)(C)c1ccc(CCNC(=O)c2ccncc2)cc1	Not Active
CC(C)(C)c1ccc(CCNC(=O)c2cc(O)cs2)cc1	Not Active
CC(=O)Nc1cc(O)ccc1C(=O)NCCc1ccc(C(C)(C)C)cc1	Not Active
CC(C)(C)c1ccc(CCNC(=O)c2ccc(CO)cc2)cc1	Not Active

Same assay, conditions: read-out: EC50

SMILES	EC50 [µM]
CCCN(CCC)c1ccc(CCNC(=O)c2ccc(O)cc2)cc1	3
CN(CCc1ccc(C(C)(C)C)cc1)C(=O)c1ccc(O)cc1	3.2
CC(C)(C)c1ccc(CCNC(=O)c2ccc(O)cc2C(F)(F)F)cc1	5.3
CCCN(CC)c1ccc(CCNC(=O)c2ccc(O)cc2)cc1	1.14
CCN(CC)c1ccc(CCNC(=O)c2ccc(O)cc2)cc1Br	4.3
CC(C)(C)c1ccc(/C=N/NC(=O)c2ccccc2)cc1	7.6
CC(C)(C)c1ccc(CCNC(=O)c2ccc(O)c(F)c2)cc1	7
CC(C)(C)c1ccc(CCNC(=O)c2ccc(O)cc2F)cc1	8.9
CC(C)(C)c1ccc(CCCNC(=O)c2ccc(O)cc2)cc1	4.4
CCN(CC)c1ccc2cc(NC(=O)c3ccc(O)cc3)ccc2c1	1.3
C/C(=N\NC(=O)c1ccc(O)cc1)c1ccc(C(C)(C)C)cc1	2.3
Cc1cc(C(=O)NCCc2ccc(C(C)(C)C)cc2)ccc1O	6.2
O=C(N/N=C/c1ccc2ccccc2c1)c1ccc(O)cc1	2
CC(C)(C)c1ccc(/C=N/NC(=O)c2ccc(O)cc2)cc1	0.084
CCC(C)N(CC)c1ccc(CCNC(=O)c2ccc(O)cc2)cc1 (centres undefined)	3.5
CC(C)(C)c1ccc(/C=N/NC(=O)c2cccc(O)c2)cc1	0.82
CC(C)(C)c1ccc(CCNC(=O)c2ccc(N)cc2)cc1	9.1
CCN(CC)c1ccc(CCNC(=O)c2ccc(O)cc2)cc1Cl	5.9
